From ChEMBL document CHEMBL1124558, “Differential effects of a series of hydroxamic acid derivatives on 5-lipoxygenase and cyclooxygenase from neutrophils and 12-lipoxygenase from platelets and their in vivo effects on inflammation and anaphylaxis” (J Med Chem, 1989)

What was measured:
[1] = target: T1, Cyclooxygenase (Rattus norvegicus) (UniProt P35355+Q63921); assay: Inhibition of Prostaglandin G/H synthase in rat polymorphonuclear leukocytes; type: cell-based; parameters: concentration or dose not given beside the values; settings: concentration not given here
Method in brief: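 Homogenate of glycogen-elicited rat peritoneal PMNs in 0.1 M Tris-HCl pH 8.2 with 10 μM NDGA, preincubated 5 min at 37 °C with compound (≤0.1% DMSO). [14C]arachidonic acid (8 μM) added with 4 mM glutathione and epinephrine; 10 min reaction. TxB2 and PGF2α separated by TLC and counted.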

[2] = target: T2, Polyunsaturated fatty acid 5-lipoxygenase (Rattus norvegicus, UniProt P12527); assay: In vitro inhibition of rat polymorphonuclear leukocyte 5-lipoxygenase
T2 sequence (P12527 whole entry): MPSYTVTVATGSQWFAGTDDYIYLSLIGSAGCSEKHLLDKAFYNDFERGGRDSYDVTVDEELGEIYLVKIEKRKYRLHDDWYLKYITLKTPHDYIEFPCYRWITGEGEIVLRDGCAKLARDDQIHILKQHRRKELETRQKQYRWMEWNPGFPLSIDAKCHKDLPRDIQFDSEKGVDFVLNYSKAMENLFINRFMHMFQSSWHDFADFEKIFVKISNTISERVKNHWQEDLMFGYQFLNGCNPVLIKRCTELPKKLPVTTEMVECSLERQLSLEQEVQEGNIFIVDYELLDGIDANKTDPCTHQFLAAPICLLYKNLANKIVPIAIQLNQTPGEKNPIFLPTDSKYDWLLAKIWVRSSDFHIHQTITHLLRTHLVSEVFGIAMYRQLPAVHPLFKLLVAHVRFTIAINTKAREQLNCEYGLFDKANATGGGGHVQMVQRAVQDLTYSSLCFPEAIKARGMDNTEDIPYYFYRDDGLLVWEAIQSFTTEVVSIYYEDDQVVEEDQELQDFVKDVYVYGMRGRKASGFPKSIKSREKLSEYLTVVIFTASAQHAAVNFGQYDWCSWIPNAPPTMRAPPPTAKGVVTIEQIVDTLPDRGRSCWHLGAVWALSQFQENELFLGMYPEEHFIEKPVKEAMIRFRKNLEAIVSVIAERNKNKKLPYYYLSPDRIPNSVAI
Method in brief: (§1)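 Intact glycogen-elicited peritoneal PMNs pooled from 4–5 Sprague-Dawley rats (250 g), preincubated 5 min at 30 °C with compound in DMSO (≤0.1% final) plus 1 μM indomethacin. Challenge with [14C]arachidonic acid (4 μM) and A23187 (0.8 μM) for 3 min. Extraction, TLC, 5-HETE by scintillation counting.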

[3] = target: T3, Polyunsaturated fatty acid 5-lipoxygenase (Homo sapiens, UniProt P09917); assay: In vitro inhibition of polymorphonuclear leukocyte derived human 5-lipoxygenase
T3 sequence (P09917 whole entry): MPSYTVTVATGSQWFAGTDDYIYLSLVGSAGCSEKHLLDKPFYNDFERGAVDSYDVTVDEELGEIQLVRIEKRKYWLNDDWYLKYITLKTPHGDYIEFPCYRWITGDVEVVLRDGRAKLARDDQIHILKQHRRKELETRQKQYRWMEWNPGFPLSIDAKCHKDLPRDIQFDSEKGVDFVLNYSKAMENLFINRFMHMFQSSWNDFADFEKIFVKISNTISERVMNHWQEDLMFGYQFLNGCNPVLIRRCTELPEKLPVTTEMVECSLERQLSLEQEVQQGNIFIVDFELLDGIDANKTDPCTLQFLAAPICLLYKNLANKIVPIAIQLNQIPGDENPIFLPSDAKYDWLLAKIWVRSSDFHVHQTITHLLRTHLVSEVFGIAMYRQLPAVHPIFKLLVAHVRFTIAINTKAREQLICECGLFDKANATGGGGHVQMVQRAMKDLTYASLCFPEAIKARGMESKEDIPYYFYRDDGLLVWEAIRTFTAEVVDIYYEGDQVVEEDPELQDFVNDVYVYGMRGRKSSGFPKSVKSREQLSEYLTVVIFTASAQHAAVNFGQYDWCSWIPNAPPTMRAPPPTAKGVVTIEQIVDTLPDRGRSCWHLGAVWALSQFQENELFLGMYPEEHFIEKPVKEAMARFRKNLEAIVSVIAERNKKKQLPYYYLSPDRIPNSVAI
Method in brief: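 PMNs from venous blood of healthy volunteers, isolated by dextran sedimentation and Percoll gradient (>90% pure) and held in Ca/Mg PBS with 1 mg/mL glucose and 1 μM indomethacin. Challenged with calcium ionophore and [14C]arachidonic acid for 3 min. 5-HETE measured by TLC and scintillation counting; IC50 read graphically.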

Mus musculus = assay: In vivo inhibition of mouse ear inflammation; type: functional; parameters: concentration or dose not given beside the values
Method in brief: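 Compound or ethanol vehicle applied topically to one ear of male DBA/2J mice 60 min before arachidonic acid (2 mg/ear). […] Groups of 5 mice.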

Cavia porcellus = assay: In vivo inhibitory activity against guinea pig systemic anaphylaxis when administered a compound dose (200 mg/kg) perorally; type: functional; settings: po
Method in brief: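 Male Hartley guinea pigs sensitised ip with ovalbumin (2.7 mg/kg) plus LPS adjuvant, then challenged 2 weeks later with 1% ovalbumin aerosol for 30 s. Pretreated with pyrilamine, indomethacin and propranolol 20 min before challenge. Compound given in PEG 400 1 h before challenge.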

[4] = target: T1, Cyclooxygenase (Rattus norvegicus); assay: In vitro inhibitory activity against rat polymorphonuclear leukocyte Prostaglandin G/H synthase at 100 uM; type: protein assay
Method in brief: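 Glycogen-elicited peritoneal PMNs from Sprague-Dawley rats were homogenized at 0 °C in 0.1 M Tris-HCl pH 8.2 with 10 μM NDGA. Compound (DMSO ≤0.1%) was preincubated 5 min at 37 °C, then 8 μM [14C]arachidonic acid with 4 mM glutathione and epinephrine was added for 10 min. TxB2 and PGF2α were measured by TLC and scintillation counting.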

[5] = target: T4, Arachidonate 12-lipoxygenase (Rattus norvegicus) (UniProt Q02759); assay: In vitro inhibitory activity against rat platelet 12-lipoxygenase at 100 uM
T4 sequence (whole entry): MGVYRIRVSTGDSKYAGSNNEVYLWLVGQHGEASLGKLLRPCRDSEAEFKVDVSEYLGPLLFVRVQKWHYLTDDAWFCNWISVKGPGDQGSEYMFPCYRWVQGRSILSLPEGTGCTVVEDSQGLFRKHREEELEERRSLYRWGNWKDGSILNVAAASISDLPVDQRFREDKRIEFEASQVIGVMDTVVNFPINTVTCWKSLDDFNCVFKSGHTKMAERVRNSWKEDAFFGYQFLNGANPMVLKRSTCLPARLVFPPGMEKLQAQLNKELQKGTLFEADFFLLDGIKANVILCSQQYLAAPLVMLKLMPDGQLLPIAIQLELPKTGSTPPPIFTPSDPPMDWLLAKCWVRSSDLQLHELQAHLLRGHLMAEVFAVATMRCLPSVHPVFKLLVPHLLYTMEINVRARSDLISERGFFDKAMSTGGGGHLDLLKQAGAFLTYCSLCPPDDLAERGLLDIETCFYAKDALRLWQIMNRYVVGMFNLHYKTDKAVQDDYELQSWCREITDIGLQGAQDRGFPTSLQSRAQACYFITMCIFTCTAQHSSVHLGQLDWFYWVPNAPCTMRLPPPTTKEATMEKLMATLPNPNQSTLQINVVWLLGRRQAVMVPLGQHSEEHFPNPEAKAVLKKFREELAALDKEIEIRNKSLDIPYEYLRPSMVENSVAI
Method in brief: (§2)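 Cell-free cytosolic 12-lipoxygenase from Sprague-Dawley rat platelets (0.4 mg/mL), preincubated 5 min at 30 °C with compound in DMSO (≤0.1% final), 25 mM Tris pH 7.4, 1 μM indomethacin, 100 μM glutathione; reaction started with 6 μM [14C]arachidonic acid and quenched with citric acid/NDGA after 3 min. 12-HETE isolated by TLC and counted by scintillation; % inhibition, duplicate.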

[6] = target: T5, Polyunsaturated fatty acid 5-lipoxygenase (Rattus norvegicus) (UniProt P12527); assay: In vitro inhibitory activity against polymorphonuclear leukocyte 5-lipoxygenase in rat cell at 1 uM; method in brief: as §1
T5 sequence (whole entry): T2 sequence (P12527 whole entry)

[7] = target: T5, Polyunsaturated fatty acid 5-lipoxygenase (Rattus norvegicus); assay: In vitro inhibitory activity against polymorphonuclear leukocyte 5-lipoxygenase in rat cell at 10 uM; method in brief: as §1
[8] = target: T4, Arachidonate 12-lipoxygenase (Rattus norvegicus); assay: In vitro inhibitory activity against rat platelet 12-lipoxygenase at 10 uM; method in brief: as §2
[9] = target: T6, Polyunsaturated fatty acid 5-lipoxygenase (Homo sapiens) (UniProt P09917); assay: In vitro inhibitory activity against polymorphonuclear leukocyte 5-lipoxygenase in human cell at 10 uM
T6 sequence (whole entry): T3 sequence (P09917 whole entry)
Method in brief: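 Human PMNs from venous blood of a healthy volunteer (EDTA) were purified by dextran sedimentation, a Percoll gradient and NH4Cl red-cell lysis (>90% pure). They were held in Ca/Mg PBS with 1 mg/mL glucose and 1 μM indomethacin, then challenged with A23187 (0.8 μM) and [14C]arachidonic acid (4 μM) for 3 min. 5-HETE was measured by TLC and scintillation counting.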

inhibition [1] [%] | IC50 [2] [nM] | IC50 [3] [nM] | inhibition [4] [%] | inhibition [5] [%] | inhibition [6] [%] | inhibition [7] [%] | inhibition [8] [%] | inhibition [9] [%] | SMILES | Inhibition (Mus musculus) [%] | inhibition in vivo at 200 mg/kg (Cavia porcellus) [%]
< 10 | 300 | 100 |  |  |  |  |  |  | CC(C(=O)N(O)CCc1ccccc1)c1cccc(OCc2ccccc2)c1 (stereo unspecified) |  | 
< 10 | 110 | 250 |  |  |  |  |  |  | CN(O)C(=O)CCCCc1ccccc1 | 77 | 9
 | 1000 | 1200 | 65 |  |  |  |  |  | O=C(COc1ccccc1)N(O)CCc1ccccc1 |  | 
 | 100 | 100 | 15 |  |  |  |  |  | O=C(CCc1ccccc1)N(O)CCCc1ccccc1 | 67 | 0
44 | 2500 | 3000 |  | < 10 |  |  |  |  | CCC(Cc1ccccc1)N(O)C(=O)Cc1ccc(OCc2ccccc2)cc1 (stereo unspecified) | 38 | 
48 | 1000 | 2500 |  |  |  |  |  |  | COc1ccc(CC(=O)N(O)CCc2ccccc2)cc1 | 51 | 
16 |  |  |  |  | 3 |  |  |  | O=C(Cc1ccc(OCc2ccccc2)cc1)NO |  | 
 | 80 | 1000 | 30 |  |  |  |  |  | CN(O)C(=O)Cc1cccc(OCc2ccc3ccccc3n2)c1 | 68 | 
18 | 150 | 130 |  |  |  |  |  |  | O=C(CCCc1ccccc1)N(O)Cc1ccccc1 | 51 | 0
< 10 | 300 | 1300 |  |  |  |  |  |  | COc1ccc(CCCC(=O)N(C)O)cc1 | 67 | 60
 | 120 | 250 |  |  |  |  |  |  | COc1ccc(CCCC(=O)N(O)CCc2ccccc2)cc1 | 64 | 0
 | 1000 | 2000 | 20 |  |  |  |  |  | CC(C)Cc1ccc(C(C)C(=O)N(O)Cc2ccccc2)cc1 (stereo unspecified) |  | 
44 | 300 | 500 |  |  |  |  |  |  | CCOC(=O)CCCN(O)C(=O)CCCc1ccccc1 | 54 | 
 | 250 | 300 | 18 |  |  |  |  |  | O=C(CCOc1ccccc1)N(O)CCc1ccccc1 |  | 
50 | 50 | 150 |  |  |  |  |  |  | O=C(CCCCc1ccccc1)N(O)Cc1ccccc1 | 52 | 
< 10 | 500 | 600 |  |  |  |  |  |  | O=C(Cc1ccc(OCc2ccccc2)cc1)N(O)CCCc1ccccc1 | 12 | 
< 10 |  |  |  | 15 |  | 1 |  |  | O=C(O)CCCN(O)C(=O)CCCc1ccccc1 | 34 | 
39 |  |  |  |  |  | < 10 | < 10 | < 10 | CC(C)Cc1ccc(C(C)C(=O)N(Cc2ccccc2)OCc2ccccc2)cc1 (stereo unspecified) |  | 
